Data from ChEMBL document CHEMBL1208666, “Novel 6,8-dibromo-4(3H)quinazolinone derivatives of anti-bacterial and anti-fungal activities” (2010).
Values after ≈ are worked out from the molar mass of the structure shown. Active and inactive are the calls of the source. The calls are words filed in the database; no cut-off is given here.

Tests used:
Candida albicans [1] = assay: Antifungal activity against Candida albicans at 100 ug/ml after 48 hrs by paper disc diffusion technique; assay type: functional; settings: for zone of inhibition at 100 µg/mL: read-out: IZ
Method in brief: (§1)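 Paper disc diffusion on Sabouraud dextrose agar, autoclaved at 120 °C for 30 min. Medium at 40–50 °C was seeded at 1 ml/100 ml with a 10^5 cfu/ml fungal suspension matched to 0.9 McFarland. It was poured 3–4 mm deep, and compound discs in DMSO were applied. Plates were pre-incubated 1 h at room temperature, then 28 °C for 48 h. The inhibition zone was recorded.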

Listeria monocytogenes [2] = assay: Antibacterial activity against Listeria monocytogenes after 24 hrs by agar streak dilution method; assay type: functional
Method in brief: (§2)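 Agar streak dilution on Mueller Hinton agar. Compound stock in DMSO was added in graded amounts to molten sterile agar at 40–50 °C. This was poured 3–4 mm deep and left to solidify. Bacterial suspension of about 10^5 cfu/ml was applied to the serially diluted plates. Plates were incubated at 37 °C for 24 h to read the MIC. Strains were food-poisoning isolates from animal byproducts.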

Salmonella typhimurium [3] = assay: Antibacterial activity against Salmonella Typhimurium after 24 hrs by agar streak dilution method; assay type: functional, Salmonella enterica subsp. enterica serovar Typhimurium; settings: Salmonella enterica; method in brief: as §2
Listeria monocytogenes [4] = assay: Antibacterial activity against Listeria monocytogenes at 100 ug/ml after 24 hrs by paper disc diffusion technique; assay type: functional; settings: read-out: IZ
Method in brief: (§3)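 Paper disc diffusion on Mueller Hinton agar, autoclaved at 120 °C for 30 min. Medium at 40–50 °C was seeded at 1 ml/100 ml with a 10^5 cfu/ml suspension matched to 0.9 McFarland. It was poured 3–4 mm deep, and discs with compound in DMSO were laid on it. Plates were pre-incubated 1 h at room temperature, then 37 °C for 24 h. The inhibition zone was measured.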

Aspergillus flavus [5] = assay: Antifungal activity against Aspergillus flavus at 100 ug/ml after 48 hrs by paper disc diffusion technique; assay type: functional; settings: for zone of inhibition at 100 µg/mL: read-out: IZ; method in brief: as §1
Aspergillus flavus [6] = assay: Antifungal activity against Aspergillus flavus after 48 hrs by agar streak dilution method; assay type: functional
Method in brief: (§4)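 Fungal MIC by agar streak dilution on Sabouraud dextrose agar. Compound stock in DMSO was added in graded amounts to molten sterile medium at 40–50 °C. This was poured 3–4 mm deep and left to solidify. Fungal suspension of about 10^5 cfu/ml was applied to the serially diluted plates. Plates were incubated at 37 °C for 48 h.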

Salmonella typhimurium [7] = assay: Antibacterial activity against Salmonella Typhimurium at 100 ug/ml after 24 hrs by paper disc diffusion technique; assay type: functional, Salmonella enterica subsp. enterica serovar Typhimurium; settings: Salmonella enterica, read-out: IZ; method in brief: as §3
Pseudomonas aeruginosa [8] = assay: Antibacterial activity against Pseudomonas aeruginosa after 24 hrs by agar streak dilution method; assay type: functional; method in brief: as §2
Staphylococcus aureus [9] = assay: Antibacterial activity against Staphylococcus aureus after 24 hrs by agar streak dilution method; assay type: functional; method in brief: as §2
Staphylococcus aureus [10] = assay: Antibacterial activity against Staphylococcus aureus at 100 ug/ml after 24 hrs by paper disc diffusion technique; assay type: functional; settings: read-out: IZ; method in brief: as §3
Bacillus cereus [11] = assay: Antibacterial activity against Bacillus cereus at 100 ug/ml after 24 hrs by paper disc diffusion technique; assay type: functional; settings: read-out: IZ; method in brief: as §3
Escherichia coli [12] = assay: Antibacterial activity against Escherichia coli O157 at 100 ug/ml after 24 hrs by paper disc diffusion technique; assay type: functional; settings: O157, 24 h, read-out: IZ
Bacillus cereus [13] = assay: Antibacterial activity against Bacillus cereus after 24 hrs by agar streak dilution method; assay type: functional; method in brief: as §2
Escherichia coli [14] = assay: Antibacterial activity against Escherichia coli O157 after 24 hrs by agar streak dilution method; assay type: functional; settings: O157, 24 h
Pseudomonas aeruginosa [15] = assay: Antibacterial activity against Pseudomonas aeruginosa at 100 ug/ml after 24 hrs by paper disc diffusion technique; assay type: functional; settings: read-out: IZ; method in brief: as §3
Candida albicans [16] = assay: Antifungal activity against Candida albicans after 48 hrs by agar streak dilution method; assay type: functional; method in brief: as §4

Row | SMILES | inhibition zone (IZ) (Candida albicans [1]) | MIC (Listeria monocytogenes [2]) [µg/mL] | MIC (Salmonella typhimurium [3]) [µg/mL] | zone of inhibition at 100 µg/mL (Listeria monocytogenes [4]) [mm] | zone of inhibition at 100 µg/mL (Aspergillus flavus [5]) [mm] | MIC (Aspergillus flavus [6]) [µg/mL] | zone of inhibition at 100 µg/mL (Salmonella typhimurium [7]) [mm] | MIC (Pseudomonas aeruginosa [8]) [µg/mL] | MIC (Staphylococcus aureus [9]) [µg/mL] | zone of inhibition at 100 µg/mL (Staphylococcus aureus [10]) [mm] | zone of inhibition at 100 µg/mL (Bacillus cereus [11]) [mm] | zone of inhibition at 100 µg/mL (Escherichia coli [12]) [mm] | MIC (Bacillus cereus [13]) [µg/mL] | MIC (Escherichia coli [14]) [µg/mL] | zone of inhibition at 100 µg/mL (Pseudomonas aeruginosa [15]) [mm] | inhibition zone (IZ) (Aspergillus flavus [5]) | zone of inhibition at 100 µg/mL (Candida albicans [1]) [mm] | MIC (Candida albicans [16]) [µg/mL]
1 | O=C(NN1C(=O)CCC1=O)c1ccc(-n2c(-c3ccccc3)nc3c(Br)cc(Br)cc3c2=O)cc1 | inactive | 50 (≈ 83.9 µM) | 1.7 (≈ 2.85 µM) | 12 | 17 | 3.5 (≈ 5.87 µM) | 18 | > 50 | > 50 | 9 | 9 | 9 | > 50 | > 50 | 11 | – | – | –
2 | CC(=O)NNC(=O)c1ccc(-n2c(-c3ccccc3)nc3c(Br)cc(Br)cc3c2=O)cc1 | inactive | 35 (≈ 62.9 µM) | 30 (≈ 53.9 µM) | 14 | 22 | 1.2 (≈ 2.16 µM) | 14 | 25 (≈ 44.9 µM) | 40 (≈ 71.9 µM) | 11 | 9 | 9 | > 50 | > 50 | 13 | – | – | –
3 | O=C(NN1C(=O)CSC1c1ccccc1)c1ccc(-n2c(-c3ccccc3)nc3c(Br)cc(Br)cc3c2=O)cc1 (stereo not drawn) | inactive | 32 (≈ 47.3 µM) | 4.1 (≈ 6.06 µM) | 13 | – | – | 16 | 35 (≈ 51.7 µM) | 25 (≈ 37 µM) | 12 | 9 | 10 | 50 (≈ 73.9 µM) | > 50 | 12 | inactive | – | –
4 | Cc1ccc(/C=N/NC(=O)c2ccc(-n3c(-c4ccccc4)nc4c(Br)cc(Br)cc4c3=O)cc2)cc1 | inactive | 30 (≈ 48.7 µM) | 5 (≈ 8.11 µM) | 13 | 12 | 20 (≈ 32.5 µM) | 15 | 2.5 (≈ 4.06 µM) | 25 (≈ 40.6 µM) | 12 | 11 | 11 | 35 (≈ 56.8 µM) | 40 (≈ 64.9 µM) | 15 | – | – | –
5 | O=C(N/N=C/c1ccc(Cl)cc1)c1ccc(-n2c(-c3ccccc3)nc3c(Br)cc(Br)cc3c2=O)cc1 | inactive | 30 (≈ 47.1 µM) | > 50 | 14 | 16 | 12.5 (≈ 19.6 µM) | 10 | 20 (≈ 31.4 µM) | 25 (≈ 39.3 µM) | 12 | 16 | 12 | 5.5 (≈ 8.64 µM) | 20 (≈ 31.4 µM) | 12 | – | – | –
6 | O=C(N/N=C/c1ccccc1O)c1ccc(-n2c(-c3ccccc3)nc3c(Br)cc(Br)cc3c2=O)cc1 | inactive | 50 (≈ 80.9 µM) | 30 (≈ 48.5 µM) | 11 | 15 | 10.5 (≈ 17 µM) | 13 | > 50 | 12.5 (≈ 20.2 µM) | 15 | 13 | 10 | 25.5 (≈ 41.2 µM) | 50 (≈ 80.9 µM) | 11 | – | – | –
7 | O=C(N/N=C/c1ccccc1)c1ccc(-n2c(-c3ccccc3)nc3c(Br)cc(Br)cc3c2=O)cc1 | inactive | 35 (≈ 58.1 µM) | > 50 | 13 | 10 | 25 (≈ 41.5 µM) | 10 | 50 (≈ 83 µM) | 25 (≈ 41.5 µM) | 12 | 12 | 11 | 30 (≈ 49.8 µM) | 45 (≈ 74.7 µM) | 12 | – | – | –
8 | O=C(O)c1cn(C2CC2)c2cc(N3CCNCC3)c(F)cc2c1=O [CIPROFLOXACIN] | – | 1.56 (≈ 4.71 µM) | 0.39 (≈ 1.18 µM) | 17 | – | – | 20 | 0.78 (≈ 2.35 µM) | 1.56 (≈ 4.71 µM) | 18 | 20 | 18 | 0.39 (≈ 1.18 µM) | – | 19 | – | – | –
9 | COc1ccc(/C=N/NC(=O)c2ccc(-n3c(-c4ccccc4)nc4c(Br)cc(Br)cc4c3=O)cc2)cc1 | inactive | 50 (≈ 79.1 µM) | > 50 | 12 | 11 | 25 (≈ 39.5 µM) | 10 | > 50 | 50 (≈ 79.1 µM) | 11 | 13 | 8 | 35.5 (≈ 56.1 µM) | > 50 | 11 | – | – | –
10 | Cc1cc(C)n(C(=O)c2ccc(-n3c(-c4ccccc4)nc4c(Br)cc(Br)cc4c3=O)cc2)n1 | – | 12.5 (≈ 21.6 µM) | 20 (≈ 34.6 µM) | 15 | – | – | 14 | 30 (≈ 51.9 µM) | 50 (≈ 86.5 µM) | 10 | 13 | – | 25 (≈ 43.2 µM) | – | 12 | inactive | 9 | 50 (≈ 86.5 µM)
11 | CCOC(=O)c1ccc(-n2c(-c3ccccc3)nc3c(Br)cc(Br)cc3c2=O)cc1 | inactive | 25 (≈ 47.3 µM) | 3.12 (≈ 5.92 µM) | 14 | 10 | 25 (≈ 47.3 µM) | 16 | 50 (≈ 94.7 µM) | 1.56 (≈ 2.95 µM) | 17 | 9 | 11 | 50 (≈ 94.7 µM) | 50 (≈ 94.7 µM) | 12 | – | – | –
12 | NNC(=O)c1ccc(-n2c(-c3ccccc3)nc3c(Br)cc(Br)cc3c2=O)cc1 | inactive | 50 (≈ 97.2 µM) | 50 (≈ 97.2 µM) | 11 | 15 | 18.5 (≈ 36 µM) | 11 | 25 (≈ 48.6 µM) | > 50 | 10 | 12 | 10 | 25 (≈ 48.6 µM) | > 50 | 13 | – | – | –
13 | O=C(NN1C(=O)CSC1c1ccccc1O)c1ccc(-n2c(-c3ccccc3)nc3c(Br)cc(Br)cc3c2=O)cc1 (stereo not drawn) | inactive | 15 (≈ 21.7 µM) | 50 (≈ 72.2 µM) | 15 | – | – | 12 | 35 (≈ 50.5 µM) | 45 (≈ 65 µM) | 11 | 9 | 13 | > 50 | 30 (≈ 43.3 µM) | 12 | inactive | – | –
14 | O=C1CC(=O)N(C(=O)c2ccc(-n3c(-c4ccccc4)nc4c(Br)cc(Br)cc4c3=O)cc2)N1 | inactive | > 50 | 50 (≈ 85.9 µM) | 10 | 18 | 1.9 (≈ 3.26 µM) | 12 | > 50 | > 50 | 9 | 10 | – | > 50 | – | 11 | – | – | –
15 | CC1=NN(C(=O)c2ccc(-n3c(-c4ccccc4)nc4c(Br)cc(Br)cc4c3=O)cc2)C(=O)C1 | – | 6 (≈ 10.3 µM) | 30 (≈ 51.7 µM) | 16 | 20 | 2.5 (≈ 4.31 µM) | 14 | 50 (≈ 86.2 µM) | 40 (≈ 68.9 µM) | 11 | 11 | – | > 50 | – | 12 | – | 9 | 50 (≈ 86.2 µM)
16 | OC(Cn1cncn1)(Cn1cncn1)c1ccc(F)cc1F [FLUCONAZOLE] | – | – | – | – | 22 | 0.78 (≈ 2.55 µM) | – | – | – | – | – | – | – | – | – | – | 18 | 1.56 (≈ 5.09 µM)
